Assay results collected from several papers.
Target: Serine/threonine-protein kinase MARK2 (MARK2, Homo sapiens, UniProt Q7KZI7)

SMILES | assay | test system | conditions | measurement | value
c1cc(CN2CCOCC2)cc(Nc2ncc(C3CC3)c(NCCc3c[nH]cn3)n2)c1 | enzyme activity, inhibitor, radiometric |  | 1 µM | remaining activity | 14%
CCCCNc1ncc2c(-c3ccc(F)cc3)nn(C[C@H]3CC[C@H](N)CC3)c2n1 | target engagement in cells, inhibitor, chemoproteomics |  | 20 mM | inhibition | 18%
Cc1ccc(NC(=O)c2ccc(C)c(C(F)(F)F)c2)cc1C#Cc1nn(C2CCC(O)CC2)c2ncnc(N)c12 (stereo not drawn) | cell-free assay |  | 10 µM | remaining signal | 98%
Cc1ccc(Nc2nccc(N(C)c3ccc4c(C)n(C)nc4c3)n2)cc1S(N)(=O)=O | enzyme activity, inhibitor |  | 0.3 µM | inhibition | 27%
Oc1cccc(-c2nc(N3CCOCC3)c3oc4ncccc4c3n2)c1 | cell-free assay |  | 0.5 µM | remaining signal | 92.9%
Cc1nn(CC(F)(F)F)cc1Nc1nccc(NCCCNC(=O)C2CCC2)n1 | enzyme activity, inhibitor, radiometric |  | 1 µM | remaining activity | 103%
Cc1c(NC(=O)c2cc(C(N)=O)nc3cc(F)ccc23)c(C(F)(F)F)nn1Cc1ccc(C#N)cc1 | cell-free assay, competition with immobilised ligand |  | 1 µM | remaining binding | 97%
O=C(NCCCNc1nc(Nc2cccc(NC(=O)N3CCCC3)c2)ncc1C1CC1)C1CCC1 | enzyme activity, inhibitor, radiometric |  | 1 µM | remaining activity | 6%
CN(C)C1CCN(CC#Cc2nn(C3CCCC3)c3nc(NCc4ccccc4)ncc23)C1 (stereo not drawn) | enzyme activity, inhibitor, FRET |  | 1 µM | inhibition | 3%
NS(=O)(=O)c1ccc(CNc2ccnc(Nc3cccc(NC(=O)N4CCCC4)c3)n2)cc1 | enzyme activity, inhibitor, radiometric |  | 1 µM | remaining activity | 115%
C[C@@H]1CN(c2cc(-c3nn(C)c4ccc(OC5(C)CC5)cc34)ncn2)C[C@H](C)O1 | cell-free assay, competition with immobilised ligand |  | 1 µM | remaining binding | 89%
CN1CC(Oc2cnc(C#N)cc2-c2ccn3nc(NC(=O)C4CC4)cc3c2)C1 | enzyme activity, inhibitor |  | 1 µM | inhibition | -1%
CC(C)CC(=O)N1CCc2nc(-c3ccc(Br)cc3)nc(N(C)Cc3ccccc3)c2C1 | cell-free assay, competition with immobilised ligand |  | 0.1 µM | remaining binding | 100%
CCN1CCN(Cc2ccc(NC(=O)c3ccc(C)c(Oc4ccnc5[nH]ccc45)c3)cc2C(F)(F)F)CC1 | target engagement in cells, inhibitor, chemoproteomics | Huh-7 | 1 µM | inhibition | -10.4%
O=C(N[C@H]1CCCCC/C=C\C2C[C@@]2(C(=O)O)NC(=O)[C@@H]2C[C@@H](Oc3ccncc3)CN2C1=O)OC1CCCC1 (stereo partly drawn) | binding, competition with immobilised ligand |  | 1 µM | remaining binding | 81%
NS(=O)(=O)c1ccc(CNc2nc(Nc3cccc(CN4CCOCC4)c3)ncc2Br)cc1 | enzyme activity, inhibitor, radiometric |  | 1 µM | remaining activity | 65%
CS(=O)(=O)c1cc(C2(NC(=O)c3cncc4c3cnn4-c3ccc(F)cc3)CC2)ccn1 | cell-free assay, competition with immobilised ligand |  | 1 µM | remaining binding | 100%
Nc1ncnc2occ(-c3ccc(NC(=O)Nc4cc(C(F)(F)F)ccc4F)cc3)c12 | cell-free assay, inhibitor |  | 20 µM | remaining signal | 22%
